Source: ChEMBL document CHEMBL4715693, “Synthesis and antiviral properties of novel indole-based thiosemicarbazides and 4-thiazolidinones” (Bioorg Med Chem, 2016)
Converted amounts (≈) assume the structure as drawn.

Tested on: Influenza B virus
Assay: Antiviral activity against influenza B virus infected in dog MDCK cells assessed as reduction in virus-induced cytopathic effect incubated for 3 to 6 days by light microscopic analysis
Assay type: functional, organism-based
Settings: not given
Outline: (§1)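 MDCK cells, subconfluent, received influenza A or B virus together with serial compound dilutions. Incubated 3–6 days at 35 °C.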

With `O=C(N/N=C1\SCC(=O)N1Cc1ccccc1)c1[nH]c2ccc(F)cc2c1-c1ccccc1` as the compound, how does the EC50 read?
Its EC50 is over 100 µg/mL.

Which EC50 does the source give for `CCCCN1C(=O)CS/C1=N\NC(=O)c1[nH]c2ccc(F)cc2c1-c1ccccc1` here?
The EC50 was over 100 µg/mL.

Tested on: Felid alphaherpesvirus 1
Assay: Antiviral activity against Feline herpesvirus infected in cat CRFK cells assessed as reduction in virus-induced cytopathic effect incubated for 3 to 6 days by light microscopic analysis
Assay type: functional, organism-based
Settings: Felid alphaherpesvirus 1, CRFK

For `O=C(N/N=C1\SCC(=O)N1Cc1ccccc1)c1[nH]c2ccc(F)cc2c1-c1ccccc1`, which EC50 is on record?
Its EC50 is over 100 µg/mL.

With `CCCCN1C(=O)CS/C1=N\NC(=O)c1[nH]c2ccc(F)cc2c1-c1ccccc1` as the compound, how does the EC50 read?
Its EC50 is over 100 µg/mL.

Tested on: Vesicular stomatitis virus
Assay: Antiviral activity against Vesicular stomatitis virus infected in human HeLa cells assessed as reduction in virus-induced cytopathic effect incubated for 3 to 6 days by light microscopic analysis
Assay type: functional, organism-based
Settings: not given
Outline: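 CPE reduction assay: virus and serial compound dilutions added together to subconfluent HeLa (vesicular stomatitis, Coxsackie B4, respiratory syncytial) or Vero (Coxsackie B4, Sindbis, Punta Toro) cultures. Incubated 3–6 days at 37 °C. Mean ± SEM of three independent tests.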

With `O=C(N/N=C1\SCC(=O)N1Cc1ccccc1)c1[nH]c2ccc(F)cc2c1-c1ccccc1` as the compound, how does the EC50 read?
The EC50 was over 100 µg/mL.

With `CCCCN1C(=O)CS/C1=N\NC(=O)c1[nH]c2ccc(F)cc2c1-c1ccccc1` as the compound, how does the EC50 read?
Its EC50 is over 100 µg/mL.

Tested on: Coxsackievirus B4
Assay: Antiviral activity against Human coxsackievirus B4 infected in African green monkey Vero cells assessed as reduction in virus-induced cytopathic effect incubated for 3 to 6 days by light microscopic analysis
Assay type: functional, organism-based
Settings: Enterovirus B
Outline: (§2)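 CPE reduction assay: virus and serial compound dilutions added together to subconfluent HeLa (vesicular stomatitis, Coxsackie B4, respiratory syncytial) or Vero (Coxsackie B4, Sindbis, Punta Toro) cultures. Incubated 3–6 days at 37 °C. […] Mean ± SEM of three independent tests.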

For `O=C(N/N=C1\SCC(=O)N1Cc1ccccc1)c1[nH]c2ccc(F)cc2c1-c1ccccc1`, which EC50 is on record?
Its EC50 is over 100 µg/mL.

Which EC50 does the source give for `CCCCN1C(=O)CS/C1=N\NC(=O)c1[nH]c2ccc(F)cc2c1-c1ccccc1` here?
The EC50 was over 100 µg/mL.

Tested on: Human alphaherpesvirus 2
Assay: Antiviral activity against Herpes simplex virus 2 infected in human HEL cells assessed as reduction in virus-induced cytopathic effect incubated for 3 to 6 days by light microscopic analysis
Assay type: functional, cell-based
Settings: Human alphaherpesvirus 2, HEL

With `O=C(N/N=C1\SCC(=O)N1Cc1ccccc1)c1[nH]c2ccc(F)cc2c1-c1ccccc1` as the compound, how does the EC50 read?
Its EC50 is over 100 µg/mL.

For `CCCCN1C(=O)CS/C1=N\NC(=O)c1[nH]c2ccc(F)cc2c1-c1ccccc1`, which EC50 is on record?
Its EC50 is over 100 µg/mL.

Tested on: Feline coronavirus
Assay: Antiviral activity against Feline coronavirus infected in cat CRFK cells assessed as reduction in virus-induced cytopathic effect incubated for 3 to 6 days by light microscopic analysis
Assay type: functional, organism-based
Settings: Alphacoronavirus 1, CRFK

Which EC50 does the source give for `O=C(N/N=C1\SCC(=O)N1Cc1ccccc1)c1[nH]c2ccc(F)cc2c1-c1ccccc1` here?
The EC50 was over 100 µg/mL.

Which EC50 does the source give for `CCCCN1C(=O)CS/C1=N\NC(=O)c1[nH]c2ccc(F)cc2c1-c1ccccc1` here?
The EC50 was over 100 µg/mL.

Tested on: MT4
Assay: Cytotoxicity against human MT4 cells assessed as reduction in cell viability incubated for 3 to 6 days by MTS assay
Assay type: cell-based
Settings: time 3-6 day
Outline: (§3)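 CRFK or MT4 cells were exposed to serial compound dilutions alongside the antiviral assays for 3–6 days at 37 °C.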

For `O=C(N/N=C1\SCC(=O)N1Cc1ccccc1)c1[nH]c2ccc(F)cc2c1-c1ccccc1`, which CC50 is on record?
The CC50 was 38 µg/mL (≈ 82.9 µM).

Which CC50 does the source give for `CCCCN1C(=O)CS/C1=N\NC(=O)c1[nH]c2ccc(F)cc2c1-c1ccccc1` here?
The CC50 was “>= 98 ug ml-1”.

Tested on: Influenza A virus
Assay: Antiviral activity against influenza A virus infected in dog MDCK cells assessed as reduction in virus-induced cytopathic effect incubated for 3 to 6 days by light microscopic analysis
Assay type: functional, organism-based
Settings: Influenza A virus, MDCK
Outline: as §1

With `O=C(N/N=C1\SCC(=O)N1Cc1ccccc1)c1[nH]c2ccc(F)cc2c1-c1ccccc1` as the compound, how does the EC50 read?
Its EC50 is over 100 µg/mL.

With `CCCCN1C(=O)CS/C1=N\NC(=O)c1[nH]c2ccc(F)cc2c1-c1ccccc1` as the compound, how does the EC50 read?
The EC50 was over 100 µg/mL.

Tested on: Human immunodeficiency virus 1
Assay: Antiviral activity against Human immunodeficiency virus 1 infected in human MT4 cells assessed as reduction in virus-induced cytopathic effect incubated for 3 to 6 days by light microscopic analysis
Assay type: functional, organism-based
Settings: Human immunodeficiency virus 1, MT4

For `O=C(N/N=C1\SCC(=O)N1Cc1ccccc1)c1[nH]c2ccc(F)cc2c1-c1ccccc1`, which EC50 is on record?
The EC50 was over 100 µg/mL.

For `CCCCN1C(=O)CS/C1=N\NC(=O)c1[nH]c2ccc(F)cc2c1-c1ccccc1`, which EC50 is on record?
The EC50 was over 100 µg/mL.

Tested on: Human respirovirus 3
Assay: Antiviral activity against Human parainfluenza virus 3 infected in African green monkey Vero cells assessed as reduction in virus-induced cytopathic effect incubated for 3 to 6 days by light microscopic analysis
Assay type: functional, organism-based
Settings: Human respirovirus 3, Vero

For `O=C(N/N=C1\SCC(=O)N1Cc1ccccc1)c1[nH]c2ccc(F)cc2c1-c1ccccc1`, which EC50 is on record?
The EC50 was over 100 µg/mL.

Which EC50 does the source give for `CCCCN1C(=O)CS/C1=N\NC(=O)c1[nH]c2ccc(F)cc2c1-c1ccccc1` here?
Its EC50 is over 100 µg/mL.

Tested on: Coxsackievirus B4
Assay: Antiviral activity against Human coxsackievirus B4 infected in human HeLa cells assessed as reduction in virus-induced cytopathic effect incubated for 3 to 6 days by light microscopic analysis
Assay type: functional, organism-based
Settings: Enterovirus B
Outline: as §2

With `O=C(N/N=C1\SCC(=O)N1Cc1ccccc1)c1[nH]c2ccc(F)cc2c1-c1ccccc1` as the compound, how does the EC50 read?
The EC50 was over 100 µg/mL.

With `CCCCN1C(=O)CS/C1=N\NC(=O)c1[nH]c2ccc(F)cc2c1-c1ccccc1` as the compound, how does the EC50 read?
Its EC50 is over 100 µg/mL.

Tested on: Punta Toro virus
Assay: Antiviral activity against Punta Toro virus infected in African green monkey Vero cells assessed as reduction in virus-induced cytopathic effect incubated for 3 to 6 days by light microscopic analysis
Assay type: functional, organism-based
Settings: not given
Outline: as §2

Which EC50 does the source give for `O=C(N/N=C1\SCC(=O)N1Cc1ccccc1)c1[nH]c2ccc(F)cc2c1-c1ccccc1` here?
Its EC50 is over 100 µg/mL.

With `CCCCN1C(=O)CS/C1=N\NC(=O)c1[nH]c2ccc(F)cc2c1-c1ccccc1` as the compound, how does the EC50 read?
The EC50 was over 100 µg/mL.

Tested on: Vaccinia virus
Assay: Antiviral activity against Vaccinia virus infected in human HEL cells assessed as reduction in virus-induced cytopathic effect incubated for 3 to 6 days by light microscopic analysis
Assay type: functional, organism-based
Settings: Orthopoxvirus vaccinia

Which EC50 does the source give for `O=C(N/N=C1\SCC(=O)N1Cc1ccccc1)c1[nH]c2ccc(F)cc2c1-c1ccccc1` here?
The EC50 was over 100 µg/mL.

With `CCCCN1C(=O)CS/C1=N\NC(=O)c1[nH]c2ccc(F)cc2c1-c1ccccc1` as the compound, how does the EC50 read?
Its EC50 is over 100 µg/mL.

Tested on: not listed separately
Assay: Cytotoxicity against African green monkey Vero cells assessed as changes in cell morphology incubated for 3 to 6 days by light microscopy
Assay type: cell-based
Settings: chlorocebus sabaeus, time 3-6 day
Outline: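 Uninfected subconfluent cells (Vero or HeLa, as named) exposed to serial compound dilutions in parallel with the CPE assays, 37 °C, 3–6 days. Cell morphology examined by light microscopy; MCC = minimal concentration causing microscopically detectable changes in morphology.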

With `O=C(N/N=C1\SCC(=O)N1Cc1ccccc1)c1[nH]c2ccc(F)cc2c1-c1ccccc1` as the compound, how does the MCC read?
Its MCC is at least 10 µg/mL.

Tested on: Respiratory syncytial virus
Assay: Antiviral activity against Respiratory syncytial virus infected in human HeLa cells assessed as reduction in virus-induced cytopathic effect incubated for 3 to 6 days by light microscopic analysis
Assay type: functional, organism-based
Settings: not given
Outline: as §2

Which EC50 does the source give for `O=C(N/N=C1\SCC(=O)N1Cc1ccccc1)c1[nH]c2ccc(F)cc2c1-c1ccccc1` here?
The EC50 was over 100 µg/mL.

For `CCCCN1C(=O)CS/C1=N\NC(=O)c1[nH]c2ccc(F)cc2c1-c1ccccc1`, which EC50 is on record?
The EC50 was over 100 µg/mL.

Tested on: Human immunodeficiency virus 2
Assay: Antiviral activity against Human immunodeficiency virus 2 infected in human MT4 cells assessed as reduction in virus-induced cytopathic effect incubated for 3 to 6 days by light microscopic analysis
Assay type: functional, organism-based
Settings: Human immunodeficiency virus 2, MT4

Which EC50 does the source give for `O=C(N/N=C1\SCC(=O)N1Cc1ccccc1)c1[nH]c2ccc(F)cc2c1-c1ccccc1` here?
The EC50 was over 100 µg/mL.

Which EC50 does the source give for `CCCCN1C(=O)CS/C1=N\NC(=O)c1[nH]c2ccc(F)cc2c1-c1ccccc1` here?
Its EC50 is over 100 µg/mL.

Tested on: not listed separately
Assay: Cytotoxicity against human HEL cells assessed as changes in cell morphology incubated for 3 to 6 days by light microscopy
Assay type: cell-based
Settings: time 3-6 day
Outline: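 Human embryonic lung fibroblasts incubated with serial compound dilutions alongside the antiviral assays, 37 °C, 3–6 days. Morphology inspected by light microscopy; minimal cytotoxic concentration taken as lowest concentration giving minimal morphological change.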

Which MCC does the source give for `O=C(N/N=C1\SCC(=O)N1Cc1ccccc1)c1[nH]c2ccc(F)cc2c1-c1ccccc1` here?
Its MCC is over 10 µg/mL.

For `CCCCN1C(=O)CS/C1=N\NC(=O)c1[nH]c2ccc(F)cc2c1-c1ccccc1`, which MCC is on record?
The MCC was over 10 µg/mL.

Tested on: Sindbis virus
Assay: Antiviral activity against Sindbis virus infected in African green monkey Vero cells assessed as reduction in virus-induced cytopathic effect incubated for 3 to 6 days by light microscopic analysis
Assay type: functional, organism-based
Settings: not given
Outline: as §2

Which EC50 does the source give for `O=C(N/N=C1\SCC(=O)N1Cc1ccccc1)c1[nH]c2ccc(F)cc2c1-c1ccccc1` here?
Its EC50 is over 100 µg/mL.

For `CCCCN1C(=O)CS/C1=N\NC(=O)c1[nH]c2ccc(F)cc2c1-c1ccccc1`, which EC50 is on record?
The EC50 was over 100 µg/mL.

Tested on: Human alphaherpesvirus 1
Assay: Antiviral activity against Herpes simplex virus 1 infected in human HEL cells assessed as reduction in virus-induced cytopathic effect incubated for 3 to 6 days by light microscopic analysis
Assay type: functional, cell-based
Settings: Human alphaherpesvirus 1, HEL

With `O=C(N/N=C1\SCC(=O)N1Cc1ccccc1)c1[nH]c2ccc(F)cc2c1-c1ccccc1` as the compound, how does the EC50 read?
Its EC50 is over 100 µg/mL.

Which EC50 does the source give for `CCCCN1C(=O)CS/C1=N\NC(=O)c1[nH]c2ccc(F)cc2c1-c1ccccc1` here?
Its EC50 is over 100 µg/mL.

Tested on: Mammalian orthoreovirus 1
Assay: Antiviral activity against Mammalian orthoreovirus 1 infected in African green monkey Vero cells assessed as reduction in virus-induced cytopathic effect incubated for 3 to 6 days by light microscopic analysis
Assay type: functional, organism-based
Settings: Mammalian orthoreovirus 1, Vero

For `O=C(N/N=C1\SCC(=O)N1Cc1ccccc1)c1[nH]c2ccc(F)cc2c1-c1ccccc1`, which EC50 is on record?
Its EC50 is over 100 µg/mL.

Which EC50 does the source give for `CCCCN1C(=O)CS/C1=N\NC(=O)c1[nH]c2ccc(F)cc2c1-c1ccccc1` here?
The EC50 was over 100 µg/mL.

Tested on: not listed separately
Assay: Cytotoxicity against cat CRFK cells assessed as reduction in cell viability incubated for 3 to 6 days by MTS assay
Assay type: cell-based, Felis catus
Settings: crfk, time 3-6 day
Outline: as §3

Which CC50 does the source give for `O=C(N/N=C1\SCC(=O)N1Cc1ccccc1)c1[nH]c2ccc(F)cc2c1-c1ccccc1` here?
The CC50 was over 100 µg/mL.

With `CCCCN1C(=O)CS/C1=N\NC(=O)c1[nH]c2ccc(F)cc2c1-c1ccccc1` as the compound, how does the CC50 read?
The CC50 was over 100 µg/mL.
